Reference: ChEMBL document CHEMBL1157704, “Potent activity against K562 cells by polyamide-seco-CBI conjugates targeting histone H4 genes” (Bioorg Med Chem, 2010)

Key:
[1] = tested on: K562; assay: Effect on HIST2H2A gene expression in human K562 cells assessed as change in mRNA transcript expression at 10 nM after 48 hrs by DNA microarray analysis relative to control; type: functional
Outline: (§1)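 K562 CML cells (b3a2 Bcr-Abl) in standard ATCC-recommended culture, exposed once to 10 nM conjugate and harvested at 48 h. Untreated controls were also collected at 48 h. Transcripts were profiled on Human Gene 1.0 ST whole-genome oligonucleotide arrays, and each treated level was expressed relative to the untreated control, with a cutoff of at least twofold change.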

[2] = tested on: K562; assay: Effect on HIST1H2AC gene expression in human K562 cells assessed as change in mRNA transcript expression at 10 nM after 48 hrs by DNA microarray analysis relative to control; type: functional
Outline: (§2)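 Transcripts were profiled on Affymetrix GeneChip Human Gene 1.0 ST arrays in K562 cells treated at 10 nM. Treated cells were collected at 6, 12, 24 and 48 h; untreated controls were collected at 48 h. Transcripts changed at least twofold versus control were scored.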

[3] = tested on: K562; assay: Effect on UBE2W gene expression in human K562 cells assessed as change in mRNA transcript expression at 10 nM after 48 hrs by DNA microarray analysis relative to control; type: functional
Outline: (§3)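 K562 CML cells (b3a2 Bcr-Abl) kept under standard culture conditions were exposed to 10 nM conjugate and harvested at 6, 12, 24 and 48 h. Untreated controls were harvested at 48 h. Whole-transcript oligonucleotide microarray profiling was done, and changes of at least twofold versus control were scored.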

[4] = tested on: K562; assay: Effect on CLGN gene expression in human K562 cells assessed as change in mRNA transcript expression at 10 nM after 48 hrs by DNA microarray analysis relative to control; type: functional; outline: as §2
[5] = tested on: K562; assay: Effect on LPHN3 gene expression in human K562 cells assessed as change in mRNA transcript expression at 10 nM after 48 hrs by DNA microarray analysis relative to control; type: functional; outline: as §1
[6] = tested on: K562; assay: Effect on SASH1 gene expression in human K562 cells assessed as change in mRNA transcript expression at 10 nM after 48 hrs by DNA microarray analysis relative to control; type: functional; outline: as §1
[7] = tested on: K562; assay: Effect on TRIB3 gene expression in human K562 cells assessed as change in mRNA transcript expression at 10 nM after 48 hrs by DNA microarray analysis relative to control; type: functional; outline: as §3
[8] = tested on: K562; assay: Cytotoxicity against human K562 cells by MTS assay; type: functional, cell-based
Outline: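 Proliferation of K562 cells (ATCC, standard culture) was read as mitochondrial conversion of the MTS tetrazolium to formazan, using the CellTiter 96 Aqueous One reagent. EC50 was derived from these readings.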

[9] = tested on: K562; assay: Effect on HIST1H4B gene expression in human K562 cells assessed as down-regulation of mRNA transcript expression at 10 nM after 48 hrs by DNA microarray analysis relative to control; type: functional; outline: as §2
[10] = tested on: K562; assay: Effect on EIF4B gene expression in human K562 cells assessed as change in mRNA transcript expression at 10 nM after 48 hrs by DNA microarray analysis relative to control; type: functional; outline: as §2
[11] = tested on: K562; assay: Effect on RNU5E gene expression in human K562 cells assessed as change in mRNA transcript expression at 10 nM after 48 hrs by DNA microarray analysis relative to control; type: functional; outline: as §1
[12] = tested on: K562; assay: Effect on PLA2G6 gene expression in human K562 cells assessed as change in mRNA transcript expression at 10 nM after 48 hrs by DNA microarray analysis relative to control; type: functional; outline: as §1
[13] = tested on: K562; assay: Effect on RHD/RHCE gene expression in human K562 cells assessed as change in mRNA transcript expression at 10 nM after 48 hrs by DNA microarray analysis relative to control; type: functional; outline: as §1
[14] = tested on: K562; assay: Effect on ITGB3 gene expression in human K562 cells assessed as change in mRNA transcript expression at 10 nM after 48 hrs by DNA microarray analysis relative to control; type: functional; outline: as §1
[15] = tested on: K562; assay: Effect on CREB3L1 gene expression in human K562 cells assessed as change in mRNA transcript expression at 10 nM after 48 hrs by DNA microarray analysis relative to control; type: functional; outline: as §2
[16] = tested on: K562; assay: Effect on C3 gene expression in human K562 cells assessed as change in mRNA transcript expression at 10 nM after 48 hrs by DNA microarray analysis relative to control; type: functional; outline: as §2
[17] = tested on: K562; assay: Effect on FLJ21767 gene expression in human K562 cells assessed as change in mRNA transcript expression at 10 nM after 48 hrs by DNA microarray analysis relative to control; type: functional; outline: as §2
[18] = tested on: K562; assay: Effect on ATP1B2 gene expression in human K562 cells assessed as change in mRNA transcript expression at 10 nM after 48 hrs by DNA microarray analysis relative to control; type: functional; outline: as §2
[19] = tested on: K562; assay: Effect on TCN1 gene expression in human K562 cells assessed as change in mRNA transcript expression at 10 nM after 48 hrs by DNA microarray analysis relative to control; type: functional; outline: as §1
[20] = tested on: K562; assay: Effect on C0MMD1 gene expression in human K562 cells assessed as change in mRNA transcript expression at 10 nM after 48 hrs by DNA microarray analysis relative to control; type: functional; outline: as §2
[21] = tested on: K562; assay: Effect on HIST1H2AH gene expression in human K562 cells assessed as change in mRNA transcript expression at 10 nM after 48 hrs by DNA microarray analysis relative to control; type: functional; outline: as §2
[22] = tested on: K562; assay: Effect on TMEM126A gene expression in human K562 cells assessed as change in mRNA transcript expression at 10 nM after 48 hrs by DNA microarray analysis relative to control; type: functional; outline: as §3
[23] = tested on: K562; assay: Effect on ARRDC3 gene expression in human K562 cells assessed as change in mRNA transcript expression at 10 nM after 48 hrs by DNA microarray analysis relative to control; type: functional; outline: as §2
[24] = tested on: K562; assay: Effect on HIST2H2AA gene expression in human K562 cells assessed as change in mRNA transcript expression at 10 nM after 48 hrs by DNA microarray analysis relative to control; type: functional; outline: as §1
[25] = tested on: K562; assay: Effect on HIST1H2BL gene expression in human K562 cells assessed as change in mRNA transcript expression at 10 nM after 48 hrs by DNA microarray analysis relative to control; type: functional; outline: as §2
[26] = tested on: K562; assay: Effect on BBS9 gene expression in human K562 cells assessed as change in mRNA transcript expression at 10 nM after 48 hrs by DNA microarray analysis relative to control; type: functional; outline: as §2
[27] = tested on: K562; assay: Effect on COMMD10 gene expression in human K562 cells assessed as change in mRNA transcript expression at 10 nM after 48 hrs by DNA microarray analysis relative to control; type: functional; outline: as §2
[28] = tested on: K562; assay: Effect on HSPA1A gene expression in human K562 cells assessed as change in mRNA transcript expression at 10 nM after 48 hrs by DNA microarray analysis relative to control; type: functional; outline: as §1
[29] = tested on: K562; assay: Effect on HSPA1B gene expression in human K562 cells assessed as change in mRNA transcript expression at 10 nM after 48 hrs by DNA microarray analysis relative to control; type: functional; outline: as §1
[30] = tested on: K562; assay: Effect on LOC85391 gene expression in human K562 cells assessed as change in mRNA transcript expression at 10 nM after 48 hrs by DNA microarray analysis relative to control; type: functional; outline: as §1

Question: For CC(=O)Nc1cn(C)c(C(=O)Nc2cn(C)c(C(=O)NCCC(=O)Nc3cn(C)c(C(=O)NCCCC(=O)Nc4cc(C(=O)Nc5cn(C)c(C(=O)Nc6ccc7[nH]c(C(=O)N8CC(CCl)c9c8cc(O)c8ccccc98)cc7c6)n5)n(C)c4)n3)n2)n1 (stereo not given), which “fold change (FC)” value [1] is on record?
Answer: >=2

Question: And the “fold change (FC)” value [2]?
Answer: >=2

Question: And the “fold change (FC)” value [3]?
Answer: >=2

Question: And the “fold change (FC)” value [4]?
Answer: >=2

Question: And the “fold change (FC)” value [5]?
Answer: >=2

Question: What about the “fold change (FC)” value [6] of the same compound?
Answer: >=2

Question: What about the “fold change (FC)” value [7] of the same compound?
Answer: >=2

Question: And the EC50 [8]?
Answer: 97 nM

Question: What about the “fold change (FC)” value [9] of the same compound?
Answer: 3.91

Question: And the “fold change (FC)” value [10]?
Answer: >=2

Question: And the “fold change (FC)” value [11]?
Answer: >=2

Question: What about the “fold change (FC)” value [12] of the same compound?
Answer: >=2

Question: What about the “fold change (FC)” value [13] of the same compound?
Answer: >=2

Question: What about the “fold change (FC)” value [14] of the same compound?
Answer: >=2

Question: And the “fold change (FC)” value [15]?
Answer: >=2

Question: What about the “fold change (FC)” value [16] of the same compound?
Answer: >=2

Question: What about the “fold change (FC)” value [17] of the same compound?
Answer: >=2

Question: And the “fold change (FC)” value [18]?
Answer: >=2

Question: What about the “fold change (FC)” value [19] of the same compound?
Answer: >=2

Question: And the “fold change (FC)” value [20]?
Answer: >=2

Question: What about the “fold change (FC)” value [21] of the same compound?
Answer: >=2

Question: And the “fold change (FC)” value [22]?
Answer: >=2

Question: And the “fold change (FC)” value [23]?
Answer: >=2

Question: What about the “fold change (FC)” value [24] of the same compound?
Answer: >=2

Question: What about the “fold change (FC)” value [25] of the same compound?
Answer: >=2

Question: What about the “fold change (FC)” value [26] of the same compound?
Answer: >=2

Question: What about the “fold change (FC)” value [27] of the same compound?
Answer: >=2

Question: And the “fold change (FC)” value [28]?
Answer: >=2

Question: And the “fold change (FC)” value [29]?
Answer: >=2

Question: What about the “fold change (FC)” value [30] of the same compound?
Answer: >=2
